≈ marks a conversion by molar mass, not a printed value.
Assays:
Staphylococcus aureus [1] = assay: Antibacterial activity against Staphylococcus aureus ATCC 25923 after 18 hrs; type: functional; conditions: ATCC 25923, 18 h
How it was run: (§1)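 Twofold serial dilutions in Tryptic Soy Broth, 0.1 to 80 µg/mL; stocks in DMSO/TSB 1:10 v/v. Inoculum adjusted to 0.5 McFarland, then diluted in sterile saline and TSB. Incubated 35 °C for 18 h. MIC taken as the lowest concentration with no visible growth. Triplicate.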

Staphylococcus aureus [2] = assay: Antibacterial activity against vancomycin-intermediate Staphylococcus aureus VISA3 after 18 hrs; type: functional; conditions: VISA3, 18 h; how it was run: as §1
Staphylococcus aureus [3] = assay: Antibacterial activity against multidrug-resistant Staphylococcus aureus 3SP/R33 after 18 hrs; type: functional; conditions: 3SP/R33, 18 h
How it was run: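 Twofold serial dilutions in Tryptic Soy Broth, 0.1 to 80 µg/mL. Stocks prepared in DMSO/TSB 1:10 v/v. Inoculum was adjusted to 0.5 McFarland, then diluted in sterile saline and TSB. Plates were incubated at 35 °C for 18 h. MIC taken as the lowest concentration with no visible growth. Readings at 24 and 48 h served as sterility control. Run in triplicate.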

Trypanosoma cruzi = assay: Antitrypanosomal activity against epimastigote form of Trypanosoma cruzi Y after 5 days by spectrophotometer analysis; type: functional, organism-based; conditions: 120 h
How it was run: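 Stationary-phase epimastigotes from a 10-day, 28 °C culture were set at 2.0 × 10^6 parasites/mL in LIT medium. Compounds in DMSO were diluted into LIT at 1.25–40.0 µM and incubated 5 days at 28 °C. A580 on days 0 and 5 gave % growth inhibition against untreated cultures. IC50 came from dose–response curves (≥4 concentrations). Triplicate; benznidazole reference.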

Candida albicans = assay: Antifungal activity against Candida albicans ATCC 537Y after 48 hrs by serial dilution method; type: functional
How it was run: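 Broth microdilution following CLSI M27-A2, adapted for higher sensitivity. Stocks made in RPMI 1640 with 20% DMSO. Serial dilutions inoculated with C. albicans in RPMI 1640 at 10^3–10^5 CFU/mL final, incubated 35 °C for 48 h. MIC is the lowest concentration giving prominent growth reduction. Wells above 5% v/v DMSO were discarded. Triplicate; fluconazole reference.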

Compound | MIC (Staphylococcus aureus [1]) | MIC (Staphylococcus aureus [2]) | MIC (Staphylococcus aureus [3]) | IC50 (Trypanosoma cruzi) | MIC (Candida albicans)
CC(=O)N1N=C(c2ccccc2)OC1c1ccc([N+](=O)[O-])s1 (stereo not given) | 2.46 µg/mL (≈ 7.75 µM) | 0.63 µg/mL (≈ 1.99 µM) | 1.25 µg/mL (≈ 3.94 µM) | 10.2 µM | –
CC(=O)N1N=C(c2ccc(Cl)cc2)OC1c1ccc([N+](=O)[O-])s1 (stereo not given) | 1.97 µg/mL (≈ 5.6 µM) | 2.5 µg/mL (≈ 7.11 µM) | 1.25 µg/mL (≈ 3.55 µM) | 10.8 µM | 4.25 µg/mL (≈ 12.1 µM)
CC(=O)N1N=C(c2ccc(Br)cc2)OC1c1ccc([N+](=O)[O-])s1 (stereo not given) | 2.66 µg/mL (≈ 6.71 µM) | 2.5 µg/mL (≈ 6.31 µM) | 1.25 µg/mL (≈ 3.15 µM) | 10.2 µM | –
CC(=O)N1N=C(c2ccc(I)cc2)OC1c1ccc([N+](=O)[O-])s1 (stereo not given) | 2.87 µg/mL (≈ 6.48 µM) | 2.5 µg/mL (≈ 5.64 µM) | 1.25 µg/mL (≈ 2.82 µM) | 12.1 µM | –
CC(=O)N1N=C(c2ccc(C(F)(F)F)cc2)OC1c1ccc([N+](=O)[O-])s1 (stereo not given) | 2.62 µg/mL (≈ 6.8 µM) | 2.5 µg/mL (≈ 6.49 µM) | 1.25 µg/mL (≈ 3.24 µM) | 14.2 µM | 7.2 µg/mL (≈ 18.7 µM)
CC(=O)N1N=C(c2ccc(C)cc2)OC1c1ccc([N+](=O)[O-])s1 (stereo not given) | 2.62 µg/mL (≈ 7.91 µM) | 2.5 µg/mL (≈ 7.54 µM) | 1.25 µg/mL (≈ 3.77 µM) | 11.5 µM | 2.95 µg/mL (≈ 8.9 µM)
CCc1ccc(C2=NN(C(C)=O)C(c3ccc([N+](=O)[O-])s3)O2)cc1 (stereo not given) | 2.69 µg/mL (≈ 7.79 µM) | 2.5 µg/mL (≈ 7.24 µM) | 1.25 µg/mL (≈ 3.62 µM) | 10.7 µM | –
CCCc1ccc(C2=NN(C(C)=O)C(c3ccc([N+](=O)[O-])s3)O2)cc1 (stereo not given) | 3.28 µg/mL (≈ 9.13 µM) | 1.25 µg/mL (≈ 3.48 µM) | 1.25 µg/mL (≈ 3.48 µM) | 9.9 µM | –
COc1ccc(C2=NN(C(C)=O)C(c3ccc([N+](=O)[O-])s3)O2)cc1 (stereo not given) | 2.23 µg/mL (≈ 6.42 µM) | 0.63 µg/mL (≈ 1.81 µM) | 1.25 µg/mL (≈ 3.6 µM) | 10.7 µM | –
CCOc1ccc(C2=NN(C(C)=O)C(c3ccc([N+](=O)[O-])s3)O2)cc1 (stereo not given) | 2.36 µg/mL (≈ 6.53 µM) | 2.5 µg/mL (≈ 6.92 µM) | 1.25 µg/mL (≈ 3.46 µM) | 26.6 µM | 5.83 µg/mL (≈ 16.1 µM)
CCCOc1ccc(C2=NN(C(C)=O)C(c3ccc([N+](=O)[O-])s3)O2)cc1 (stereo not given) | 3.28 µg/mL (≈ 8.74 µM) | 2.5 µg/mL (≈ 6.66 µM) | 2.5 µg/mL (≈ 6.66 µM) | 12.2 µM | –
CCCCOc1ccc(C2=NN(C(C)=O)C(c3ccc([N+](=O)[O-])s3)O2)cc1 (stereo not given) | 1.25 µg/mL (≈ 3.21 µM) | 5 µg/mL (≈ 12.8 µM) | 1.25 µg/mL (≈ 3.21 µM) | 11.5 µM | 6.78 µg/mL (≈ 17.4 µM)
CC(=O)N1N=C(c2ccc([N+](=O)[O-])cc2)OC1c1ccc([N+](=O)[O-])s1 (stereo not given) | 2.39 µg/mL (≈ 6.6 µM) | 1.25 µg/mL (≈ 3.45 µM) | 2.5 µg/mL (≈ 6.9 µM) | 9.85 µM | –
CC(=O)N1N=C(c2ccc(C#N)cc2)OC1c1ccc([N+](=O)[O-])s1 (stereo not given) | 2.66 µg/mL (≈ 7.77 µM) | 0.63 µg/mL (≈ 1.84 µM) | 1.25 µg/mL (≈ 3.65 µM) | 8.19 µM | –
COC(=O)c1ccc(C2=NN(C(C)=O)C(c3ccc([N+](=O)[O-])s3)O2)cc1 (stereo not given) | 2.95 µg/mL (≈ 7.86 µM) | 0.63 µg/mL (≈ 1.68 µM) | 1.25 µg/mL (≈ 3.33 µM) | 7.91 µM | –
CC1(C)S[C@@H]2[C@H](NC(=O)[C@H](N)c3ccccc3)C(=O)N2[C@H]1C(=O)O [AMPICILLIN] | 0.1 µg/mL (≈ 0.286 µM) | – | – | – | –
O=C(Cn1ccnc1[N+](=O)[O-])NCc1ccccc1 [BENZNIDAZOLE] | – | – | – | 20.8 µM | –
O=C(N/N=C/c1ccc([N+](=O)[O-])o1)c1ccc(O)cc1 [NIFUROXAZIDE] | 5.9 µg/mL (≈ 21.4 µM) | 5 µg/mL (≈ 18.2 µM) | – | 120 µM | –
